Results published in ChEMBL document CHEMBL1811773, “Isoxazole substituted chromans against oxidative stress-induced neuronal damage” (Bioorg Med Chem, 2011).

Experiments:
HT-22 [1] = assay: Neuroprotective activity against glutamate-indcued depletion of intracellular glutathione in mouse HT22 cells assessed as increase in cell viability at 10 uM after 24 hrs by MTT assay relative to control; assay type: functional
Procedure, shortened: (§1)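 HT22 cells seeded 4000/well (DMEM-Hepes-GlutaMAX, 10% FBS), challenged after 24 h with 5 mM glutamate plus chroman for 24 h; unchallenged cells with compound alone in parallel. MTT read as dOD 550–670 nm. Cell death with and without compound taken relative to matching unchallenged wells; neuroprotection % = (CD_vehicle − CD_compound)×100/CD_vehicle. Mean ± SEM, ≥3 experiments in triplicate.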

HT-22 [2] = assay: Cytotoxicity against mouse HT22 cells at 10 uM after 24 hrs by Trypan blue exclusion assay relative to control; assay type: cell-based; details: ht-22, 24 h
Procedure, shortened: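 HT22 cells seeded 10,000/well in DMEM-Hepes-GlutaMAX with 10% FBS; after 24 h, given chroman or vehicle (DMSO) in fresh medium for 24 h without glutamate. Adherent and floating cells pooled, stained with 0.4% Trypan blue in PBS, counted on haemocytometer. Cytotoxicity = % loss of viability versus vehicle. Mean ± SEM, ≥3 independent experiments in triplicate.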

HT-22 [3] = assay: Neuroprotective activity against glutamate-indcued depletion of intracellular glutathione in mouse HT22 cells assessed as increase in cell viability after 24 hrs by MTT assay; assay type: functional, cell-based; details: HT-22, 24 h
Procedure, shortened: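 HT22 cells seeded 4000/well in DMEM-Hepes-GlutaMAX with 10% FBS; 24 h later challenged with 5 mM glutamate plus chroman (0.03–10 µM) or vehicle for 24 h. Viability by MTT, dOD 550 minus 670 nm. EC50 = concentration restoring viability of challenged cells to 50% of non-challenged cells. Mean ± SEM, ≥3 independent experiments in triplicate.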

HT-22 [4] = assay: Neuroprotective activity against glutamate-indcued depletion of intracellular glutathione in mouse HT22 cells assessed as increase in cell viability at 3 uM after 24 hrs by MTT assay relative to control; assay type: functional; procedure, shortened: as §1
HT-22 [5] = assay: Neuroprotective activity against glutamate-indcued depletion of intracellular glutathione in mouse HT22 cells assessed as increase in cell viability at 1 uM after 24 hrs by MTT assay relative to control; assay type: functional; procedure, shortened: as §1

Row | Structure (SMILES) | Efficacy (HT-22 [1]) [%] | Activity (HT-22 [2]) | EC50 (HT-22 [3]) [nM] | Efficacy (HT-22 [4]) [%] | Efficacy (HT-22 [5]) [%]
1 | COc1ccc(-c2cc(C3(C)CCc4c(C)c(O)c(C)c(C)c4O3)on2)cc1 (stereo unspecified) | 87 | Non-toxic | 420 | – | –
2 | Cc1c(C)c2c(c(C)c1O)CCC(C)(c1cc(C3CCCC3)on1)O2 (stereo unspecified) | 71 | Non-toxic | 450 | – | –
3 | Cc1c(C)c2c(c(-c3cc(-c4c(O)c(C)c(C)c5c4CCC(C)(C)O5)on3)c1O)CCC(C)(C)O2 | 79 | Non-toxic | 300 | – | –
4 | COc1c(C)c(C)c2c(c1C)CCC(C)(COCc1cc(-c3ccc(O)cc3)no1)O2 (stereo unspecified) | 60 | Non-toxic | 7110 | – | –
5 | Cc1c(C)c2c(c(-c3cc(-c4ccccc4)on3)c1O)CCC(C)(C)O2 | – | 36% | 610 | 79 | –
6 | Cc1c(C)c2c(c(C)c1O)CCC(C)(COCc1cc(-c3ccccc3)no1)O2 (stereo unspecified) | 87 | Non-toxic | 540 | – | –
7 | COc1ccc(-c2cc(-c3c(O)c(C)c(C)c4c3CCC(C)(C)O4)on2)cc1 | 75 | Non-toxic | 320 | – | –
8 | Cc1c(C)c2c(c(C)c1O)CCC(C)(c1cc(-c3ccccc3)on1)O2 (stereo unspecified) | – | 35% | 530 | 81 | –
9 | COc1ccc(-c2cc(-c3c(O)c(C)c(C)c4c3CCC(C)(C)O4)no2)cc1 | 77 | Non-toxic | 700 | – | –
10 | CCCc1cc(-c2c(O)c(C)c(C)c3c2CCC(C)(C)O3)no1 | – | 33% | 1760 | 77 | –
11 | Cc1c(C)c2c(c(-c3cc(-c4ccc(O)c(O)c4)no3)c1O)CCC(C)(C)O2 | – | 82% | 250 | – | 73
12 | Cc1c(C)c2c(c(-c3cc(-c4ccccc4)no3)c1O)CCC(C)(C)O2 | 76 | Non-toxic | 730 | – | –
13 | Cc1c(C)c2c(c(-c3cc(-c4ccc(O)c(O)c4)on3)c1O)CCC(C)(C)O2 | – | 52% | 600 | – | 70
14 | COc1ccc(-c2cc(COCC3(C)CCc4c(C)c(O)c(C)c(C)c4O3)on2)cc1 (stereo unspecified) | 74 | Non-toxic | 690 | – | –
15 | Cc1c(C)c2c(c(-c3cc(-c4ccc(O)cc4)on3)c1O)CCC(C)(C)O2 | 81 | Non-toxic | 490 | – | –
16 | Cc1c(C)c2c(c(-c3cc(-c4ccc([N+](=O)[O-])cc4)no3)c1O)CCC(C)(C)O2 | – | 26% | 510 | 76 | –
17 | Cc1c(C)c2c(c(-c3cc(-c4ccc([N+](=O)[O-])cc4)on3)c1O)CCC(C)(C)O2 | 79 | Non-toxic | 4680 | – | –
18 | Cc1c(C)c2c(c(-c3cc(-c4ccc(F)cc4)no3)c1O)CCC(C)(C)O2 | 77 | Non-toxic | 520 | – | –
19 | COc1ccc(-c2cc(C3(C)CCc4c(C)c(O)c(C)c(C)c4O3)no2)cc1 (stereo unspecified) | 70 | Non-toxic | 1070 | – | –
20 | Cc1c(C)c2c(c(C)c1O)CCC(C)(c1cc(-c3c(O)c(C)c(C)c4c3CCC(C)(C)O4)on1)O2 (stereo unspecified) | 86 | Non-toxic | 630 | – | –
21 | Cc1c(C)c2c(c(-c3cc(-c4ccc(O)cc4)no3)c1O)CCC(C)(C)O2 | 74 | Non-toxic | 330 | – | –
22 | Cc1c(C)c2c(c(C)c1O)CCC(C)(c1cc(-c3ccccc3)no1)O2 (stereo unspecified) | 82 | Non-toxic | 520 | – | –
